Reference: ChEMBL document CHEMBL1208665, “Discovery of new 1,3,5-triazine scaffolds with potent activity against Mycobacterium tuberculosis H37Rv” (Eur J Med Chem, 2010)
Values after ≈ are worked out from the molar mass of the structure shown.

Columns and labels:
[1] = tested on: Mycobacterium tuberculosis; assay: Antimycobacterial activity against Mycobacterium tuberculosis H37Rv […] after 4 weeks; format: functional
Method in brief: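 Agar-slant dilution against H37Rv. Compounds from 1.0 mg/mL DMSO stock, two-fold serial dilutions, were incorporated into OADC-supplemented medium (2 mL/tube final) and solidified slanted. Inoculum spread on the surface, incubated 37 °C for 4 weeks. Drug-free tubes served as control. MIC is the lowest concentration giving complete growth inhibition relative to the inoculum used.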

[2] = Cytotoxicity against mouse BMDM after 48 hrs by MTS assay; format: cell-based; conditions: for Activity: bmdm, 48 h
Method in brief: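 Mouse femur bone marrow was flushed with DMEM + 10% FBS, 15% L-929 conditioned supernatant and non-essential amino acids. Cells were plated at 10⁵/well, medium was changed every 3rd day, and cells were used at day 5. Compounds were added in antibiotic-free FBS-DMEM for 48 h at 37 °C, 5% CO₂. Read-out was MTS, 2 h, A490, with DMSO wells taken as 100% survival.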

Vero = assay: (§1) Cytotoxicity against Vero cells after 24 hrs by MTS assay; format: cell-based; conditions: chlorocebus sabaeus, vero, 24 h
Method in brief: (§2)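 VERO cells were seeded at 20,000/well in MEM + 10% FBS with antibiotics and left to adhere overnight at 37 °C, 5% CO₂. Compound dilutions were added in MEM + 10% FBS for 24 h, with DMSO as negative control and a known toxic compound as positive control. Read-out was MTS, 2 h, A490, with DMSO wells taken as 100% survival.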

[3] = as §1; format: cell-based; conditions: chlorocebus sabaeus, Vero cells; read-out: MIC; method in brief: as §2

| SMILES | MIC [1] | also measured |
| --- | --- | --- |
| CC(C)(C)Nc1nc(NNC(=O)c2ccncc2)nc(Nc2ccccc2)n1 | > 12.5 µg/mL |  |
| CCCNC1COCCN1c1nc(N2CCc3ccccc3C2)nc(N2CCc3ccccc3C2)n1 (stereo not drawn) | > 12.5 µg/mL |  |
| CCN(CC)CCNc1nc(N)nc(Nc2nc(SC)cc(-c3cc(OC)c(OC)c(OC)c3)n2)n1 | > 12.5 µg/mL |  |
| CCNC1CN(c2nc(N3CCc4ccccc4C3)nc(N3CCc4ccccc4C3)n2)CCO1 (stereo not drawn) | 3.12 µg/mL (≈ 6.62 µM) | Activity [2]: Toxic; Activity (Vero): Non-toxic |
| CCNC1CN(c2nc(N3CCCCC3)nc(N3CCOC(NCC)C3)n2)CCO1 (stereo not drawn) | > 12.5 µg/mL |  |
| COc1cc(-c2cc(SC)nc(Nc3nc(N4CCOCC4)nc(N4CCOCC4)n3)n2)cc(OC)c1OC | > 12.5 µg/mL |  |
| CC(C)(C)Nc1nc(N2CCc3ccccc3C2)nc(N2CCc3ccccc3C2)n1 | > 12.5 µg/mL |  |
| CCNc1nc(NCC)nc(N2CCCc3ccccc32)n1 | > 12.5 µg/mL |  |
| CCCCNc1nc(NCCCC)nc(Nc2nc(SC)cc(-c3cc(OC)c(OC)c(OC)c3)n2)n1 | > 12.5 µg/mL |  |
| CC(C)Nc1nc(NC(C)C)nc(N2CCCCC2)n1 | 12.5 µg/mL (≈ 44.9 µM) |  |
| CCCNc1nc(NCCC)nc(Nc2nc(SC)cc(-c3cc(OC)c(OC)c(OC)c3)n2)n1 | > 12.5 µg/mL |  |
| CCNC1CN(c2nc(Nc3nc(SC)cc(-c4ccc(OC)c(OC)c4)n3)nc(N3CCOC(NCC)C3)n2)CCO1 (stereo not drawn) | > 12.5 µg/mL |  |
| COc1ccc(-c2cc(SC)nc(Nc3nc(N4CCOCC4)nc(N4CCOCC4)n3)n2)cc1OC | > 12.5 µg/mL |  |
| O=C(NNc1nc(Nc2ccccc2)nc(NC2CCCCC2)n1)c1ccncc1 | 6.25 µg/mL (≈ 15.5 µM) |  |
| COc1ccc(-c2cc(SC)nc(Nc3nc(NCCN(C)C)nc(NCCN(C)C)n3)n2)cc1OC | 6.25 µg/mL (≈ 11.8 µM) |  |
| COc1cc(-c2cc(N3CCCCC3)nc(N)n2)cc(OC)c1OC | > 12.5 µg/mL |  |
| COc1ccc(-c2cc(SC)nc(Nc3nc(N4CCCCC4)nc(N4CCCCC4)n3)n2)cc1OC | > 12.5 µg/mL |  |
| CCCNC1COCCN1c1nc(N2CCCc3ccccc32)nc(N2CCCc3ccccc32)n1 (stereo not drawn) | > 12.5 µg/mL |  |
| CC(C)Nc1nc(NNC(=O)c2ccncc2)nc(N2CCc3ccccc3C2)n1 | 3.12 µg/mL (≈ 7.71 µM) | Activity [2]: Non-toxic; Activity (Vero): Non-toxic |
| CCN(CC)CCNc1nc(NCCN(CC)CC)nc(N2CCCc3ccccc32)n1 | > 12.5 µg/mL |  |
| CCCNC1COCCN1c1cc(-c2cc(OC)c(OC)c(OC)c2)nc(N)n1 (stereo not drawn) | > 12.5 µg/mL |  |
| CC(C)Nc1nc(NNC(=O)c2ccncc2)nc(N2CCCc3ccccc32)n1 | 3.12 µg/mL (≈ 7.71 µM) | Activity [2]: Non-toxic; Activity (Vero): Non-toxic |
| CC(C)(C)Nc1nc(NNC(=O)c2ccncc2)nc(N2CCc3ccccc3C2)n1 | 3.12 µg/mL (≈ 7.46 µM) | Activity [2]: Toxic; Activity (Vero): Non-toxic |
| CCCNc1nc(NCCC)nc(N2CCCc3ccccc32)n1 | > 12.5 µg/mL |  |
| O=C(NNc1nc(Nc2ccccc2)nc(N2CCOCC2)n1)c1ccncc1 | 1.56 µg/mL (≈ 3.98 µM) | Activity [2]: Non-toxic; Activity (Vero): Non-toxic |
| COc1cc(-c2cc(SC)nc(Nc3nc(N4CCN(C)CC4)nc(N4CCN(C)CC4)n3)n2)cc(OC)c1OC | 12.5 µg/mL (≈ 21.5 µM) |  |

| SMILES | MIC [1] | also measured |
| --- | --- | --- |
| COc1ccc(-c2cc(SC)nc(Nc3nc(NC(C)(C)C)nc(NC(C)(C)C)n3)n2)cc1OC | 6.25 µg/mL (≈ 12.5 µM) |  |
| CCCNC1COCCN1c1nc(Nc2nc(SC)cc(-c3ccc(OC)c(OC)c3)n2)nc(N2CCOCC2NCCC)n1 (stereo not drawn) | > 12.5 µg/mL |  |
| CCCCNc1nc(NNC(=O)c2ccncc2)nc(N2CCc3ccccc3C2)n1 | 3.12 µg/mL (≈ 7.46 µM) | Activity [2]: Non-toxic; Activity (Vero): Non-toxic |
| COc1ccc(-c2cc(SC)nc(Nc3nc(NC(C)C)nc(NC(C)C)n3)n2)cc1OC | 12.5 µg/mL (≈ 26.6 µM) |  |
| CCCNc1nc(NCCC)nc(N2CCCCC2)n1 | 12.5 µg/mL (≈ 44.9 µM) | MCC at 48 h ([2]; BMDM (bone marrow-derived macrophages), read-out: MIC): > 12.5 µg/mL; MCC at 24 h [3]: > 12.5 µg/mL |
| O=C(NNc1nc(N2CCc3ccccc3C2)nc(N2CCc3ccccc3C2)n1)c1ccncc1 | 3.12 µg/mL (≈ 6.52 µM) | Activity [2]: Toxic; Activity (Vero): Non-toxic |
| CN(C)CCNc1nc(NCCN(C)C)nc(N2CCCc3ccccc32)n1 | > 12.5 µg/mL |  |
| O=C(NNc1nc(N2CCOCC2)nc(N2CCCc3ccccc32)n1)c1ccncc1 | 3.12 µg/mL (≈ 7.21 µM) | Activity [2]: Non-toxic; Activity (Vero): Non-toxic |
| CCCCNc1nc(NNC(=O)c2ccncc2)nc(N2CCCCC2)n1 | 3.12 µg/mL (≈ 8.42 µM) | Activity [2]: Non-toxic; Activity (Vero): Non-toxic |
| CCCCNc1nc(NNC(=O)c2ccncc2)nc(N2CCCc3ccccc32)n1 | 6.25 µg/mL (≈ 14.9 µM) |  |
| CCNC1CN(c2cc(-c3cc(OC)c(OC)c(OC)c3)nc(N)n2)CCO1 (stereo not drawn) | > 12.5 µg/mL |  |
| CN(C)CCNc1nc(NCCN(C)C)nc(N2CCCCC2)n1 | > 12.5 µg/mL |  |
| CC(C)Nc1nc(NC(C)C)nc(N2CCCc3ccccc32)n1 | > 12.5 µg/mL |  |
| CCNc1nc(NCC)nc(N2CCCCC2)n1 | > 12.5 µg/mL |  |
| COc1cc(-c2cc(SC)nc(Nc3nc(NC(C)(C)C)nc(NC(C)(C)C)n3)n2)cc(OC)c1OC | 3.12 µg/mL (≈ 5.9 µM) | Activity [2]: Toxic; Activity (Vero): Non-toxic |
| CCCNC1COCCN1c1nc(Nc2nc(SC)cc(-c3cc(OC)c(OC)c(OC)c3)n2)nc(N2CCOCC2NCCC)n1 (stereo not drawn) | 12.5 µg/mL (≈ 18.6 µM) |  |
| COc1ccc(-c2cc(SC)nc(Nc3nc(N4CCN(C)CC4)nc(N4CCN(C)CC4)n3)n2)cc1OC | > 12.5 µg/mL |  |
| CCN(CC)CCNc1nc(NCCN(CC)CC)nc(N2CCCCC2)n1 | > 12.5 µg/mL |  |
| NNC(=O)c1ccncc1 [ISONIAZID] | 0.025 µg/mL (≈ 0.182 µM) | Activity [2]: Non-toxic; Activity (Vero): Non-toxic |
| O=C(NNc1nc(Nc2ncccn2)nc(N2CCCCC2)n1)c1ccncc1 | 3.12 µg/mL (≈ 7.95 µM) | Activity [2]: Non-toxic; Activity (Vero): Non-toxic |
| CC(C)(C)Nc1nc(N2CCCc3ccccc32)nc(N2CCCc3ccccc32)n1 | > 12.5 µg/mL |  |
| CC(C)(C)Nc1nc(NNC(=O)c2ccncc2)nc(N2CCCc3ccccc32)n1 | 3.12 µg/mL (≈ 7.46 µM) |  |
| CCN1CCN(c2nc(Nc3nc(SC)cc(-c4ccc(OC)c(OC)c4)n3)nc(N3CCN(CC)CC3)n2)CC1 | 12.5 µg/mL (≈ 21.5 µM) |  |
| CCN(CC)CCNc1nc(NCCN(CC)CC)nc(Nc2nc(SC)cc(-c3ccc(OC)c(OC)c3)n2)n1 | 6.25 µg/mL (≈ 10.7 µM) |  |
| COc1cc(-c2cc(N3CCOCC3)nc(N)n2)cc(OC)c1OC | > 12.5 µg/mL |  |
| CCCCNc1cc(-c2cc(OC)c(OC)c(OC)c2)nc(N)n1 | > 12.5 µg/mL |  |

| SMILES | MIC [1] | also measured |
| --- | --- | --- |
| O=C(NNc1nc(Nc2ccccc2)nc(Nc2ccccc2)n1)c1ccncc1 | > 12.5 µg/mL |  |
| COc1cc(-c2cc(SC)nc(Nc3nc(NC(C)C)nc(NC(C)C)n3)n2)cc(OC)c1OC | 3.12 µg/mL (≈ 6.23 µM) | Activity [2]: Toxic; Activity (Vero): Toxic |
| CCCNc1nc(NCCC)nc(Nc2nc(SC)cc(-c3ccc(OC)c(OC)c3)n2)n1 | > 12.5 µg/mL |  |
| CCNC1CN(c2nc(N3CCCc4ccccc43)nc(N3CCCc4ccccc43)n2)CCO1 (stereo not drawn) | > 12.5 µg/mL |  |
| c1ccc2c(c1)CCN(c1nc(N3CCOCC3)nc(N3CCc4ccccc4C3)n1)C2 | > 12.5 µg/mL |  |
| COc1cc(-c2cc(N3CCN(C)CC3)nc(N)n2)cc(OC)c1OC | > 12.5 µg/mL |  |
| COc1cc(-c2cc(SC)nc(Nc3nc(N4CCCCC4)nc(N4CCCCC4)n3)n2)cc(OC)c1OC | 6.25 µg/mL (≈ 11.3 µM) |  |
| CCN1CCN(c2nc(Nc3nc(SC)cc(-c4cc(OC)c(OC)c(OC)c4)n3)nc(N3CCN(CC)CC3)n2)CC1 | 12.5 µg/mL (≈ 20.5 µM) |  |
| CC(C)(C)Nc1nc(NC(C)(C)C)nc(N2CCCCC2)n1 | > 12.5 µg/mL |  |
| CC(C)(C)Nc1nc(NNC(=O)c2ccncc2)nc(N2CCCCC2)n1 | 6.25 µg/mL (≈ 16.9 µM) |  |
| CC(C)Nc1nc(NNC(=O)c2ccncc2)nc(Nc2ccccc2)n1 | 6.25 µg/mL (≈ 17.2 µM) |  |
| CC(C)(C)Nc1nc(NC(C)(C)C)nc(N2CCCc3ccccc32)n1 | > 12.5 µg/mL |  |
| CCN(CC)CCNc1cc(-c2cc(OC)c(OC)c(OC)c2)nc(N)n1 | > 12.5 µg/mL |  |
| NN(C(=O)c1ccncc1)c1nc(Nc2ccccc2)nc(N(N)C(=O)c2ccncc2)n1 | > 12.5 µg/mL |  |
| CC(C)Nc1nc(NNC(=O)c2ccncc2)nc(N2CCCCC2)n1 | 3.12 µg/mL (≈ 8.75 µM) | Activity [2]: Non-toxic; Activity (Vero): Non-toxic |
| O=C(NNc1nc(N2CCCCC2)nc(N2CCCCC2)n1)c1ccncc1 | 6.25 µg/mL (≈ 16.3 µM) |  |
| CCN(CC)CCNc1nc(N2CCc3ccccc3C2)nc(N2CCc3ccccc3C2)n1 | > 12.5 µg/mL |  |
| CN1CCN(c2nc(N3CCCc4ccccc43)nc(N3CCCc4ccccc43)n2)CC1 | > 12.5 µg/mL |  |
| CCCCNc1nc(NNC(=O)c2ccncc2)nc(Nc2ccccc2)n1 | 6.25 µg/mL (≈ 16.5 µM) |  |
| O=C(NNc1nc(N2CCCCC2)nc(N2CCc3ccccc3C2)n1)c1ccncc1 | 3.12 µg/mL (≈ 7.25 µM) | Activity [2]: Toxic; Activity (Vero): Non-toxic |
| CN1CCN(c2nc(N3CCc4ccccc4C3)nc(N3CCc4ccccc4C3)n2)CC1 | 6.25 µg/mL (≈ 14.2 µM) |  |
| CCN(CC)CCNc1nc(N2CCCc3ccccc32)nc(N2CCCc3ccccc32)n1 | > 12.5 µg/mL |  |
| O=C(NNc1nc(Nc2ccccc2)nc(N2CCCCC2)n1)c1ccncc1 | > 12.5 µg/mL |  |
| c1ccc2c(c1)CCCN2c1nc(N2CCOCC2)nc(N2CCCc3ccccc32)n1 | > 12.5 µg/mL |  |
